Assay results collected from several papers.
Target: Mitogen-activated protein kinase 1 (MAPK1, Homo sapiens, UniProt P28482)

O=C(c1ccc(Nc2ncc(Cl)c(-c3ccc(Cl)s3)n2)cc1)N1CCC(N2CCCC2)CC1
remaining binding (binding; competition with immobilised ligand; 1 µM): 100%

C=CC(=O)N1CCC(C(=O)NCC(=O)N2CCN(c3nc(-c4cnc(N)nc4C(F)F)nc(N4CCOCC4)n3)CC2)CC1
remaining binding (binding; competition with immobilised ligand; 1 µM): 98%

CCCOc1ccc([C@@H]2[C@@H](C(=O)O)[C@H](c3ccc4c(c3)OCO4)CN2CC(=O)Nc2c(CC)cccc2CC)cc1
remaining binding (cell-free assay; competition with immobilised ligand; 1 µM): 100%

Cc1cnc(Nc2ccc(C(=O)N3CCC(N4CCCC4)CC3)cc2)nc1-c1cc2ccccc2s1
remaining binding (binding; competition with immobilised ligand; 1 µM): 100%

CSc1cccnc1N1CCN(Cc2nc3ccccc3[nH]2)CC1
remaining binding (cell-free assay; competition with immobilised ligand; 1 µM): 93%

C[C@H]1CCN(c2nccc(-c3cnn4ncccc34)n2)C1
remaining binding (binding; 1 µM): 100%

O=C(Nc1c[nH]nc1C(=O)NC1CCNCC1)c1cc(F)cc(F)c1
remaining binding (binding; competition with immobilised ligand; 1 µM): 100%

COc1ncc2cc3ccccc3nc2c1C#N
remaining binding (cell-free assay; competition with immobilised ligand; 5 µM): 100%

CN(CCCC(F)(F)F)c1nccc(-c2cnn3ncccc23)n1
remaining binding (binding; 1 µM): 100%

O=C(NCCCN1CCOCC1)c1ccc(Nc2ncc(Cl)c(-c3ccc(Cl)s3)n2)cc1
remaining binding (binding; competition with immobilised ligand; 1 µM): 100%

COc1cnc(Nc2cccc(S(N)(=O)=O)c2)nc1N1CCN(c2ccccc2)CC1
remaining binding (binding; competition with immobilised ligand; 1 µM): 100%

Nc1ncc2c(n1)-c1c([nH]c3ccc(C#CC4CC4)cc13)CCCC2
remaining binding (binding; competition with immobilised ligand; 1 µM): 100%

CN(c1nccc(-c2cnn3ncccc23)n1)C1CC1
remaining binding (binding; 1 µM): 100%

CNC(=O)Nc1ccc2c(c1)[C@@]1(CC2)OC(=O)N(CC(=O)N(Cc2ccc(F)cc2)[C@@H](C)C(F)(F)F)C1=O
remaining binding (cell-free assay; competition with immobilised ligand; 1 µM): 91%

F[C@@H]1CCN(c2nccc(-c3cnn4ncccc34)n2)C1
remaining binding (binding; 1 µM): 100%

Cc1c(C(=O)O)cc(-c2ccc(C3CCNCC3)cc2)c2ccc(-c3ccc(C(F)(F)F)cc3)cc12
remaining binding (binding; competition with immobilised ligand; 1 µM): 100%

c1cnn2ncc(-c3ccnc(N4CCC45COC5)n3)c2c1
remaining binding (binding; 1 µM): 100%

COc1cccc(CNC(=O)c2nc3scc(COCc4ccc(C(=O)O)cc4)c3c(=O)[nH]2)c1
remaining binding (cell-free assay; competition with immobilised ligand; 1 µM): 100%

N[C@@H]1CCN(c2nccc(-c3cnn4ncccc34)n2)C1
remaining binding (binding; 1 µM): 100%

CO[C@@H](C)c1c(Nc2ccc([C@H](N(C)C(=O)C3CCS(=O)(=O)CC3)C(F)(F)F)cc2)cnc2cc(Cl)nn12
remaining binding (cell-free assay; competition with immobilised ligand; 1 µM): 100%

CC1CCCN1c1nccc(-c2cnn3ncccc23)n1 (stereo not shown)
remaining binding (binding; 1 µM): 95%

C[C@@H]1CN(c2cc(-c3n[nH]c4ccc(OC5(C)CC5)cc34)ncn2)C[C@H](C)O1
remaining binding (cell-free assay; competition with immobilised ligand; 0.1 µM): 98%
